In ChEMBL document CHEMBL2146476, “Discovery of selective glucocorticoid receptor modulator MK-5932” (Bioorg Med Chem, 2011):

Experiments:
Glucocorticoid receptor = target: T1, Glucocorticoid receptor (Homo sapiens, UniProt P04150); test: Displacement of [3H]-dexamethasone from human full length GR expressed in insect Sf21 cells
T1 sequence (P04150 whole entry): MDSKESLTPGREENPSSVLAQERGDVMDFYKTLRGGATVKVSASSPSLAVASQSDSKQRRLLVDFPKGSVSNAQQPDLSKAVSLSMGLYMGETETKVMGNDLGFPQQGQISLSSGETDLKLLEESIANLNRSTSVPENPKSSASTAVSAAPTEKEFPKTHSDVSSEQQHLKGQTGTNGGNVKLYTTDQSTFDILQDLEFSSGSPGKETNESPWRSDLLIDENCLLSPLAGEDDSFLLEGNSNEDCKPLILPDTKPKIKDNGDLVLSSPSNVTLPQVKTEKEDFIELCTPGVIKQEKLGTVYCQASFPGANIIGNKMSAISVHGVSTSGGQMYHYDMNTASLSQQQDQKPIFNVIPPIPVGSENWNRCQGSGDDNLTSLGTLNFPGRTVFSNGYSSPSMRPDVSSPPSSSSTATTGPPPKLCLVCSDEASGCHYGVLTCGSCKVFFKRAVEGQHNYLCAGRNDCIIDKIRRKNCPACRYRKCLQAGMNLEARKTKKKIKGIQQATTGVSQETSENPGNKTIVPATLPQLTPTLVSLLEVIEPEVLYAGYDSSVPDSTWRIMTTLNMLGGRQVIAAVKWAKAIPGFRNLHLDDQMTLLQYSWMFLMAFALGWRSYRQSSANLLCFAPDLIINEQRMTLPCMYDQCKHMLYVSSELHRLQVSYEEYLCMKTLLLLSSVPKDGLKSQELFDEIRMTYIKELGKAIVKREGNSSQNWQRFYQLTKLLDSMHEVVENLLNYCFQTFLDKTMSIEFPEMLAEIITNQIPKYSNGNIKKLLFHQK
Procedure, shortened: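 Human full-length GR expressed in insect cells, incubated with compound and 3H-dexamethasone overnight at 4 °C. Bound radioactivity quantified after filtration capture. Nonspecific binding defined with excess unlabelled dexamethasone. Mean of at least two runs.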

[1] = target: T2, Glucocorticoid receptor (Homo sapiens) (UniProt P04150); test: Transactivation activity at GR-mediated modulation of MMTV promoter activity in human A549 cells transfected with luciferase gene linked to MMTV promoter after 16 hrs by luciferase reporter gene assay; assay type: cell-based
T2 sequence (whole entry): T1 sequence (P04150 whole entry)
Procedure, shortened: (§1)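 HeLa or A549 cells transiently transfected with a luciferase reporter under the MMTV promoter (two GREs), in 10% charcoal-stripped FBS. Compound exposure 16 h, then luciferase measured. Activity expressed as percent of the span between DMSO and dexamethasone controls. Mean of at least three runs.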

[2] = target: T2, Glucocorticoid receptor (Homo sapiens); test: Transrepression activity at glucocorticoid receptor in human LPS and TPA-stimulated U937 cells assessed as effect on glucocorticoid-induced TNFalpha repression by beta lactamase reporter gene assay; assay type: cell-based; settings: U-937
Procedure, shortened: (§2)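 U937 cells stably carrying a β-lactamase reporter driven by the human TNF-α promoter (-1083 to +182), in 5% charcoal-stripped FBS. Stimulated with 1 µg/mL LPS plus 50 ng/mL TPA, compound exposure 16 h. β-Lactamase read out. Activity expressed as percent of the span between DMSO and 100 nM dexamethasone controls. Mean of at least three runs.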

[3] = target: T2, Glucocorticoid receptor (Homo sapiens); test: Transactivation activity at GR-mediated modulation of MMTV promoter activity in human HeLa cells transfected with luciferase gene linked to MMTV promoter after 16 hrs by luciferase reporter gene assay; assay type: cell-based; procedure, shortened: as §1
[4] = target: T2, Glucocorticoid receptor (Homo sapiens); test: Transactivation activity at GR-mediated modulation of MMTV promoter activity in human HeLa cells transfected with luciferase gene linked to MMTV promoter after 16 hrs by luciferase reporter gene assay relative to dexamethasone; assay type: cell-based; procedure, shortened: as §1
[5] = target: T2, Glucocorticoid receptor (Homo sapiens); test: Transrepression activity at glucocorticoid receptor in human LPS and TPA-stimulated U937 cells assessed as effect on glucocorticoid-induced TNFalpha repression by beta lactamase reporter gene assay relative to dexamethasone; assay type: cell-based; settings: U-937; procedure, shortened: as §2
[6] = target: T2, Glucocorticoid receptor (Homo sapiens); test: Transactivation activity at GR-mediated modulation of MMTV promoter activity in human A549 cells transfected with luciferase gene linked to MMTV promoter after 16 hrs by luciferase reporter gene assay relative to dexamethasone; assay type: cell-based; procedure, shortened: as §1
Rattus norvegicus = test: Drug metabolism in oxazolone-induced Sprague-Dawley rat chronic dermatitis model assessed as 2-fluoro-6-(2-((4aS,5R)-1-(4-fluorophenyl)-5-hydroxy-4a-methyl-1,4,4a,5,6,7-hexahydrocyclopenta[f]indazol-5-yl)ethyl)-N-(1-(hydroxymethyl)cyclopropyl)benzamide level at 15 mg/kg, po; settings: in vivo
[7] = Drug uptake in oxazolone-induced Sprague-Dawley rat chronic dermatitis model at 15 mg/kg, po; assay type: ADME, organism-based; set-up: dose 15 mg/kg, route oral; settings: in vivo, read-out: Drug uptake
Procedure, shortened: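 Exposure measured in female Sprague-Dawley rats in the oxazolone chronic dermatitis model: sensitization Day 0, ear challenge Days 7 and 9, daily oral dosing for 7 d from Day 7. Exposure expressed as µM h. Blood collected ~4-5 h after last dose.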

| Structure (SMILES) | Ki (Glucocorticoid receptor) [nM] | IP [1] [nM] | IP [2] [nM] | IP [3] [nM] | Emax [4] [%] | Emax [5] [%] | Emax [6] [%] | Drug metabolism (Rattus norvegicus) [µM·h] | AUC [7] [µM·h] |
| --- | --- | --- | --- | --- | --- | --- | --- | --- | --- |
| CNC(=O)c1ccccc1CC[C@]1(O)CCC2=Cc3c(cnn3-c3ccc(F)cc3)C[C@@]21C | 2 | 193 | 263 | 317 | 48 | 50 | 49 |  |  |
| C=CCNC(=O)c1ccccc1CC[C@]1(O)CCC2=Cc3c(cnn3-c3ccc(F)cc3)C[C@@]21C | 1 | 62 | 123 | 93 | 21 | 62 | 37 |  |  |
| C[C@]12Cc3cnn(-c4ccc(F)cc4)c3C=C1CC[C@@]2(O)CCc1c(F)cccc1C(N)=O | < 1 | 6 | 3 | 7 | 89 | 90 | 82 |  |  |
| CC(C)(C)NC(=O)c1ccccc1CC[C@]1(O)CCC2=Cc3c(cnn3-c3ccc(F)cc3)C[C@@]21C | 10 | 212 | 246 | 108 | 14 | 79 | 23 |  |  |
| Cc1cc2cnn(-c3ccc(F)cc3)c2cc1CCC(=O)CCc1ccc(F)cc1C(=O)O | > 400 |  |  |  | < 5 | < 5 | < 5 |  |  |
| CC1(NC(=O)c2c(F)cccc2CC[C@]2(O)CCC3=Cc4c(cnn4-c4ccc(F)cc4)C[C@@]32C)CC1 | < 1 | 32 | 20 | 27 | 33 | 81 | 41 | 3.8 | 64 |
| CCCNC(=O)c1c(F)cccc1CC[C@]1(O)CCC2=Cc3c(cnn3-c3ccc(F)cc3)C[C@@]21C | < 1 | 26 | 30 | 43 | 17 | 72 | 25 |  |  |
| C[C@]12Cc3cnn(-c4ccc(F)cc4)c3C=C1CC[C@@]2(O)CCc1cc(F)ccc1C(N)=O | < 1 | 36 | 89 | 58 | 47 | 70 | 120 |  |  |
| C[C@@]12C(=Cc3c(cnn3-c3ccc(F)cc3)C1O)CC[C@@]2(O)CCc1ccc(F)cc1C(N)=O (stereo not given in full) | 58 |  |  |  | < 5 | 6 | < 5 |  |  |
| CNC(=O)c1ccc(CC[C@]2(O)CCC3=Cc4c(cnn4-c4ccc(F)cc4)C[C@@]32C)cc1 | 155 |  |  |  | < 10 | 12 | < 10 |  |  |
| CC(C)(CO)NC(=O)c1ccccc1CC[C@]1(O)CCC2=Cc3c(cnn3-c3ccc(F)cc3)C[C@@]21C | 1 | 33 | 26 | 30 | 71 | 88 | 83 |  |  |
